Measurements as given in ChEMBL document CHEMBL4715761, “LAT1 activity of carboxylic acid bioisosteres: Evaluation of hydroxamic acids as substrates” (Bioorg Med Chem Lett, 2016).

Each compound was assayed against T1, Large neutral amino acids transporter small subunit 1 (Homo sapiens, UniProt Q01650) (assay: Inhibition of human LAT1 expressed in HEK293-T-Rex cells assessed as inhibition of [3H]-gabapentin uptake at 200 uM by scintillation counting cis-inhibition assay).
T1 sequence (Q01650 whole entry): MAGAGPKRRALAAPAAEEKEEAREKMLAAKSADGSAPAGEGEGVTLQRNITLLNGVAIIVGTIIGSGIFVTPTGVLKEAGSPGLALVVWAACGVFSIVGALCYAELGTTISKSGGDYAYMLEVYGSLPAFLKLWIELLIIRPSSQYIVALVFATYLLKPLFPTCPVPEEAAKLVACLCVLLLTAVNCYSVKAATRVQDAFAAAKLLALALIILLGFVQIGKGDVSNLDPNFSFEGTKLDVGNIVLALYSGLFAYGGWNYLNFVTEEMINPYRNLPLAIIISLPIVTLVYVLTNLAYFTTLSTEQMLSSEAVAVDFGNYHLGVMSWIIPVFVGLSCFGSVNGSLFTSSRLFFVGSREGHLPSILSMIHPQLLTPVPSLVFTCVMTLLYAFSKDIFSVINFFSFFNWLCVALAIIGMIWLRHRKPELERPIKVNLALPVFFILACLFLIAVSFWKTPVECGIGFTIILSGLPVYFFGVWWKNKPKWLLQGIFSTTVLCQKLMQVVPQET
Format: cell-based
Procedure, shortened: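 HEK cells overexpressing human LAT1; test compound at 200 μM added during [3H]-gabapentin uptake (cis-inhibition). Reported as % inhibition relative to background signal without test compound; cell data at least in triplicate.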
For CS(=O)(=O)NC(=O)[C@@H](N)Cc1ccccc1, the inhibition was 15%. NCC(=O)O [GLYCINE] was tested, and the inhibition was 33%. N[C@@H](Cc1c[nH]c2ccccc12)C(=O)NO gave an inhibition of 35%. Work on CS(=O)(=O)NC(=O)[C@@H](N)Cc1ccc(O)cc1 yielded an inhibition of 12%. Compound N[C@@H](Cc1ccc(O)cc1)C(=O)NO has an inhibition of 39%. For CC(C)C[C@H](N)C(=O)NO, the inhibition was 50%. Compound NCC(=O)NO has an inhibition of 38%. For N[C@@H](Cc1ccccc1)c1nnn[nH]1, the inhibition was 11%.

These compounds were tested against T1, Large neutral amino acids transporter small subunit 1 (assay: Inhibition of human LAT1 expressed in HEK293-T-Rex cells assessed as inhibition of [3H]-gabapentin uptake by scintillation counting cis-inhibition assay relative to BCH inhibition (RV = 100%)).
Format: cell-based
Compound CC(C)C[C@H](N)C(=O)O [LEUCINE] has an IC50 of 87 µM. Compound CSCC[C@H](N)C(=O)NO has an IC50 greater than 200 µM. Compound NCC(=O)O [GLYCINE] has an IC50 greater than 200 µM. CC[C@H](C)[C@H](N)C(=O)NO gave an IC50 greater than 200 µM. CC(C)C[C@H](N)C(N)=O showed an IC50 greater than 200 µM. Compound CONC(=O)[C@@H](N)CC(C)C has an IC50 greater than 200 µM. Work on CC(C)C[C@H](N)C(=O)NO yielded an IC50 greater than 200 µM. With CC[C@H](C)[C@H](N)C(=O)O [ISOLEUCINE] the IC50 was 150 µM. In the case of NCC(=O)NO, the IC50 is reported as greater than 200 µM. CSCC[C@H](N)C(=O)O [METHIONINE] showed an IC50 of 180 µM.
